This note sets out measurements from ChEMBL document CHEMBL4715736, “Identification of anticancer agents based on the thieno[2,3-b]pyridine and 1H-pyrazole molecular scaffolds” (2016).

Common to all, as to type: functional
What all share (conditions): read-out: Activity

For one experiment, the system named is K562. The experiment in a line: Growth inhibition of human K562 cells assessed as cell growth at 10 uM incubated for 48 hrs by sulforhodamine B assay relative to control. An outline of the steps:
(§1)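 Submitted to the NCI Developmental Therapeutics Program for the NCI60 human tumour cell line panel. First screen at a single 10 µM concentration. Read-out is growth relative to untreated control cells set at 100%.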
For orientation: In SRB staining, fixed cells bind dye roughly in proportion to their protein.

The subject of another experiment is SR. Put plainly: Growth inhibition of human SR cells assessed as cell growth at 10 uM incubated for 48 hrs by sulforhodamine B assay relative to control. A digest of the protocol: (§2)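 Run by the NCI Developmental Therapeutics Program as part of its 60-line human tumour panel. Each compound tested at a single 10 µM dose. Growth expressed as % relative to untreated control cells (100%).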

Another experiment deals with NCI-H226. The experiment in a line: Growth inhibition of human NCI-H226 cells assessed as cell growth at 10 uM incubated for 48 hrs by sulforhodamine B assay relative to control. A digest of the protocol: as §1
For another experiment, the system named is NCI-H322M. Put plainly: Growth inhibition of human NCI-H322M cells assessed as cell growth at 10 uM incubated for 48 hrs by sulforhodamine B assay relative to control. An outline of the steps:
as §1

The next experiment has as its system NCI-H460. Put plainly: Growth inhibition of human NCI-H460 cells assessed as cell growth at 10 uM incubated for 48 hrs by sulforhodamine B assay relative to control. A digest of the protocol:
as §1

The subject of the next experiment is NCI-H522. Put plainly: Growth inhibition of human NCI-H522 cells assessed as cell growth at 10 uM incubated for 48 hrs by sulforhodamine B assay relative to control. A digest of the protocol:
as §1

Another experiment concerns COLO 205. Put plainly: Growth inhibition of human COLO 205 cells assessed as cell growth at 10 uM incubated for 48 hrs by sulforhodamine B assay relative to control. An outline of the steps: (§3)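 NCI Developmental Therapeutics Program NCI60 panel. Compounds that were active in the 10 µM one-dose screen went on to dose–response testing. Growth at each concentration is expressed relative to untreated control (100%). GI50 (concentration giving 50% of maximal inhibition of proliferation) and TGI (concentration giving total growth inhibition) were derived from the curves.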

The subject of another experiment is HCT-116. Put plainly: Growth inhibition of human HCT-116 cells assessed as cell growth at 10 uM incubated for 48 hrs by sulforhodamine B assay relative to control. An outline of the steps:
as §1

Another experiment deals with HCT-15. Put plainly: Growth inhibition of human HCT-15 cells assessed as cell growth at 10 uM incubated for 48 hrs by sulforhodamine B assay relative to control. An outline of the steps:
as §1

A further experiment deals with HT-29. Put plainly: Growth inhibition of human HT-29 cells assessed as cell growth at 10 uM incubated for 48 hrs by sulforhodamine B assay relative to control. An outline of the steps:
as §1

A further experiment deals with SW-620. Put plainly: Growth inhibition of human SW-620 cells assessed as cell growth at 10 uM incubated for 48 hrs by sulforhodamine B assay relative to control. A digest of the protocol: as §2
In another experiment the test system is SF-268. Put plainly: Growth inhibition of human SF-268 cells assessed as cell growth at 10 uM incubated for 48 hrs by sulforhodamine B assay relative to control. An outline of the steps: as §2
A further experiment has as its system SNB-75. The experiment in a line: Growth inhibition of human SNB-75 cells assessed as cell growth at 10 uM incubated for 48 hrs by sulforhodamine B assay relative to control. A digest of the protocol: as §2
In a further experiment the test system is SK-MEL-2. Put plainly: Growth inhibition of human SK-MEL-2 cells assessed as cell growth at 10 uM incubated for 48 hrs by sulforhodamine B assay relative to control. A digest of the protocol: as §2
The subject of the next experiment is SK-MEL-28. The experiment in a line: Growth inhibition of human SK-MEL-28 cells assessed as cell growth at 10 uM incubated for 48 hrs by sulforhodamine B assay relative to control. An outline of the steps:
as §2

The test system of the next experiment is OVCAR-4. The experiment in a line: Growth inhibition of human OVCAR-4 cells assessed as cell growth at 10 uM incubated for 48 hrs by sulforhodamine B assay relative to control. An outline of the steps: as §2
A further experiment relates to NCI/ADR-RES. The experiment in a line: Growth inhibition of human NCI/ADR-RES cells assessed as cell growth at 10 uM incubated for 48 hrs by sulforhodamine B assay relative to control. A digest of the protocol: as §1
The subject of the next experiment is SK-OV-3. The experiment in a line: Growth inhibition of human SK-OV-3 cells assessed as cell growth at 10 uM incubated for 48 hrs by sulforhodamine B assay relative to control. An outline of the steps: as §2
The test system of another experiment is ACHN. Put plainly: Growth inhibition of human ACHN cells assessed as cell growth at 10 uM incubated for 48 hrs by sulforhodamine B assay relative to control. An outline of the steps: (§4)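 NCI Developmental Therapeutics Program NCI60 human tumour cell line panel, one-dose primary screen with every compound at 10 µM. Growth is expressed as % of untreated control cells (100%).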

The subject of the next experiment is TK-10. The experiment in a line: Growth inhibition of human TK-10 cells assessed as cell growth at 10 uM incubated for 48 hrs by sulforhodamine B assay relative to control. An outline of the steps:
as §2

The next experiment has as its system PC-3. The experiment in a line: Growth inhibition of human PC-3 cells assessed as cell growth at 10 uM incubated for 48 hrs by sulforhodamine B assay relative to control. An outline of the steps:
as §2

Another experiment relates to MCF7. The experiment in a line: Growth inhibition of human MCF7 cells assessed as cell growth at 10 uM incubated for 48 hrs by sulforhodamine B assay relative to control. An outline of the steps:
as §1

The test system of a further experiment is Hs-578T. Put plainly: Growth inhibition of human Hs-578T cells assessed as cell growth at 10 uM incubated for 48 hrs by sulforhodamine B assay relative to control. An outline of the steps: as §1
For a further experiment, the system named is BT-549. The experiment in a line: Growth inhibition of human BT-549 cells assessed as cell growth at 10 uM incubated for 48 hrs by sulforhodamine B assay relative to control. A digest of the protocol:
as §4

Another experiment deals with CAKI-1. The experiment in a line: Growth inhibition of human CAKI-1 cells assessed as cell growth at 10 uM incubated for 48 hrs by sulforhodamine B assay relative to control. An outline of the steps:
as §3

For the compound `CCOc1ccc(-c2cc(N)n(S(=O)(=O)c3ccc(OC)cc3)n2)cc1`, the growth at 10 µM in the experiment on K562 was determined as 105%; in the experiment on SR, 116%; in the experiment on NCI-H226, 97.7%; in the experiment on NCI-H322M, 102%; in the experiment on NCI-H460, 98.8%; in the experiment on NCI-H522, 101%. In addition, the growth at 10 µM was 116% in the experiment on COLO 205; 96% in the experiment with HCT-116; 98.7% with HCT-15; 105% in the experiment on HT-29; 110% with SW-620; 109% in the experiment on SF-268. The growth at 10 µM in the experiment with SNB-75 was found to be 89.9%; in the experiment with SK-MEL-2 it was 110%; in the experiment with SK-MEL-28, 103%; with OVCAR-4 it was 103%; in the experiment with NCI/ADR-RES it was 103%; in the experiment on SK-OV-3 it was 114%. In addition, the growth at 10 µM came out at 102% in the experiment on ACHN; 130% with TK-10; 88.6% in the experiment with PC-3; 88.2% in the experiment with MCF7; 99.7% with Hs-578T; 111% in the experiment with BT-549.

In the case of `Cc1cccc(NC(=O)c2sc3nc4c(cc3c2N)CN(Cc2ccccc2)CC4)c1`, the growth at 10 µM in the experiment on K562 is 109%; in the experiment with SR it was 95%; in the experiment on NCI-H226, 100%; in the experiment on NCI-H322M, 103%; with NCI-H460, 98.6%; with NCI-H522, 114%. The growth at 10 µM was 104% in the experiment with COLO 205; 92.6% in the experiment with HCT-116; 97.5% in the experiment with HCT-15; 100% in the experiment with HT-29; 96.8% with SW-620; 103% with SF-268. In addition, the growth at 10 µM is 101% in the experiment with SNB-75; 129% in the experiment on SK-MEL-2; 103% with SK-MEL-28; 105% with OVCAR-4; 101% in the experiment on NCI/ADR-RES; 105% in the experiment on SK-OV-3. Besides, the growth at 10 µM with ACHN worked out at 102%; in the experiment on TK-10 it was 114%; with PC-3 it was 98%; in the experiment on MCF7, 95.9%; in the experiment with Hs-578T it was 94.6%; in the experiment on BT-549, 79%.

Take `CC1(C)CCc2cc(-c3ccn(S(=O)(=O)c4ccc(C(C)(C)C)cc4)n3)ccc2O1`: the growth at 10 µM in the experiment with K562 amounted to 72.2%; in the experiment on SR, 77.8%; in the experiment on NCI-H226, 70.5%; in the experiment on NCI-H322M, 95.6%; with NCI-H460 it was 82.9%; in the experiment with NCI-H522, 66.5%. In addition, the growth at 10 µM with COLO 205 turned out to be 118%; in the experiment on HCT-116, 73.1%; in the experiment with HCT-15 it was 87%; in the experiment with SW-620, 89.7%; with SF-268 it was 92.1%; in the experiment with SNB-75 it was 100%. In addition, the growth at 10 µM turned out to be 58.2% in the experiment with SK-MEL-2; 92.8% in the experiment with SK-MEL-28; 63.2% with OVCAR-4; 82.5% in the experiment with NCI/ADR-RES; 87.8% in the experiment on ACHN; 68.9% in the experiment on CAKI-1. Also, the growth at 10 µM came to 84.3% in the experiment on TK-10, 72.9% with PC-3, 95.7% with MCF7 and 97.8% in the experiment with Hs-578T.

On to `CC(C)N1CCc2nc3sc(C(=O)Nc4ccccc4)c(N)c3cc2C1`, for which the growth at 10 µM in the experiment with K562 is 97.8%; in the experiment on SR it was 86.6%; in the experiment on NCI-H226 it was 94.8%; in the experiment on NCI-H322M, 108%; with NCI-H460, 99.6%; in the experiment with NCI-H522 it was 104%. In addition, the growth at 10 µM came to 102% in the experiment with COLO 205; 102% with HCT-116; 101% in the experiment on HCT-15; 103% in the experiment with HT-29; 96.4% with SW-620; 113% in the experiment with SF-268. The growth at 10 µM with SNB-75 was 69.1%; with SK-MEL-2, 114%; in the experiment with SK-MEL-28, 108%; with OVCAR-4, 105%; in the experiment on NCI/ADR-RES it was 100%; with SK-OV-3, 113%. The growth at 10 µM with ACHN is 100%; with TK-10 it was 127%; in the experiment on PC-3 it was 81.9%; in the experiment on MCF7, 94.7%; with Hs-578T, 100%; in the experiment with BT-549, 106%.

Regarding `CC1(C)CCc2cc(-c3ccn(S(=O)(=O)c4ccc(Cl)cc4Cl)n3)ccc2O1`, the growth at 10 µM in the experiment on K562 amounted to 75.7%; in the experiment on SR, 77.9%; in the experiment on NCI-H226, 87%; in the experiment with NCI-H322M, 90.5%; with NCI-H460, 95.6%; with NCI-H522, 60.4%. Also, the growth at 10 µM in the experiment on COLO 205 stood at 106%; in the experiment with HCT-116 it was 73.6%; in the experiment on HCT-15 it was 91%; in the experiment on SW-620, 91.9%; with SF-268 it was 99.5%; in the experiment on SNB-75 it was 97.4%. Besides, the growth at 10 µM was 79.7% in the experiment on SK-MEL-2; 102% in the experiment on SK-MEL-28; 69% with OVCAR-4; 96.1% in the experiment on NCI/ADR-RES; 103% with ACHN; 83.8% in the experiment with CAKI-1. For the same compound, the growth at 10 µM with TK-10 was found to be 68.7%; in the experiment with PC-3, 62.3%; with MCF7, 86.6%; in the experiment on Hs-578T, 98.8%.

Turning to `Nc1c(C(=O)N(c2ccccc2)c2ccccc2)sc2nc3c(cc12)C(=O)CCC3`, the growth at 10 µM in the experiment with K562 came to 113%; with SR it was 55.6%; in the experiment on NCI-H226, 104%; in the experiment with NCI-H322M, 102%; with NCI-H460 it was 99.9%; with NCI-H522, 103%. In addition, the growth at 10 µM in the experiment with COLO 205 turned out to be 109%; in the experiment with HCT-116, 94.2%; in the experiment on HCT-15, 89.5%; in the experiment on HT-29, 84.5%; with SW-620 it was 89.3%; in the experiment on SF-268, 99.8%. For the same compound, the growth at 10 µM amounted to 108% in the experiment on SNB-75; 117% in the experiment with SK-MEL-2; 116% in the experiment with SK-MEL-28; 101% in the experiment with NCI/ADR-RES; 108% with SK-OV-3; 110% in the experiment with ACHN. Also, the growth at 10 µM was 113% with TK-10; 103% in the experiment on PC-3; 99.6% with MCF7; 92.3% in the experiment with Hs-578T; 55.4% in the experiment on BT-549.
